“And” between values parts separate entries of the source, which are not always exact repeats. Equal entries are not always repeated. Where two headings read alike, the source gives them in different places. Each block holds one compound with its values, some of them ahead of it.
Assays:
[1] = mice, cited from earlier work
[2] = rats, cited from earlier work
[3] = oral administration, rats; cited from earlier work
[4] = Stock solution stability at −30 ± 10 °C; assay type: physicochemical; conditions: for observed conc. after storage: stock solution in methanol, 22 days; for observed conc. after storage / accuracy after storage: n = 3; for time stable in stock solution / accuracy after storage: stock solution; for accuracy after storage: 22 days (text: 20 days), vs fresh
Method in brief: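 HHC and IS methanol stocks were diluted in methanol to 375 and 110 ng/mL (n = 3) and stored at −30 ± 10 °C for 22 days. Peak responses by LC-MS/MS were compared with freshly prepared stocks, and results were checked against nominal values (precision within 15%, accuracy within ±15%).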

[5] = Pharmacokinetics of HHC in plasma after single oral administration in mice; assay type: in vivo; conditions: 40 mg/kg
Method in brief: (§1)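 Male mice (18–22 g, acclimatised 1 week) received a single 40 mg/kg dose, IP or by oral gavage, in 0.1% DMSO diluted in 1% hydroxyethyl cellulose (10 μL/g). Four mice per time point (predose, 5–30 min, 1, 2, 4, 8, 24 h) were bled from the left ventricle under anaesthesia into EDTA. Plasma underwent MTBE extraction with butylparaben IS, then negative-ESI LC-MS/MS MRM. Noncompartmental analysis.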

[6] = Tissue distribution of HHC; assay type: in vivo, mice; conditions: male, mouse, ip, 40 mg/kg
Method in brief: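 Mice were dosed 40 mg/kg IP in 0.1% DMSO/1% hydroxyethyl cellulose, and liver, kidney and brain were removed at the plasma sampling times (n = 4; brain n = 3). Tissues were homogenised 1:10 (w/w) in PBS. Brain was extracted like plasma; kidney and liver received acetone precipitation before MTBE extraction with butylparaben IS. Negative-ESI LC-MS/MS MRM, calibrated at 5–500 ng/mL. Noncompartmental parameters.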

[7] = pH 7.4; cited from earlier work
[8] = Long-term stability of HHC in mice plasma at −30 ± 10 °C; assay type: in vitro ADME; conditions: 20 days; for accuracy after storage / observed conc. after storage: n = 3
Method in brief: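 Blank mouse plasma was spiked at 15 and 375 ng/mL (n = 3) and kept at −30 ± 10 °C for 20 days. Samples were then extracted with MTBE using butylparaben IS and quantified by LC-MS/MS against daily calibration curves. Results were compared with nominal values; acceptance was precision within 15% and accuracy within ±15%.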

[9] = Pharmacokinetics of HHC in plasma after single IP administration in mice; assay type: in vivo; conditions: 40 mg/kg
Method in brief: as §1

[10] = after intravenous curcumin 20 mg/kg

Structure (SMILES): COc1cc(/C=C/C(=O)CC(=O)CCc2ccc(O)c(OC)c2)ccc1O [dihydrocurcumin]
AUC0–∞ [1, 10]: 6.0 ± 1.2 mg·min/L | detection in kidneys [1, 10]: present

Structure (SMILES): COc1cc(/C=C/C(=O)CC(=O)/C=C/c2ccc(O)c(OC)c2)ccc1O [curcumin]
AUC0–∞ [1, 10]: 107.0 ± 18.3 mg·min/L | T1/2,z ([1]; intravenous curcumin 20 mg/kg, plasma): 0.538 ± 0.18 h | elimination half-life (T1/2,β) ([2]; intravenous 10 mg/kg): 0.742 ± 0.125 h | Tmax ([2]; oral 500 mg/kg): 0.695 ± 0.09 h | elimination half-life (T1/2,β) ([2]; oral 500 mg/kg): 0.468 ± 0.0933 h | oral bioavailability [2]: approximately 1% | half-life [3]: 0.545 h

time stable in stock solution [4]: at least 22 days | observed conc. after storage ([4]; nominal 110.10 ng/mL): 112.08 ± 0.90 ng/mL | accuracy after storage [4]: 101.80%
Structure (SMILES): CCCCOC(=O)c1ccc(O)cc1 [IS, butylparaben, reference compound]

Structure (SMILES): COc1cc(CCC(=O)CC(=O)CCc2ccc(O)c(OC)c2)ccc1O [tetrahydrocurcumin]
AUC0–∞ [1, 10]: 12.0 ± 4.0 mg·min/L | detection in liver [1, 10]: detectable

AUC(0-inf) ([5]; male, mouse, po): 142 ng·h/mL | AUC(0-t) ([5]; male, mouse, po): 127 ng·h/mL | Cmax ([5]; male, mouse, po): 194 ± 43.5 ng/mL | MRT inf ([5]; male, mouse, po): 2.58 h | MRT last ([5]; male, mouse, po): 1.61 h | half-life ([5]; male, mouse, po, T1/2, oral 40 mg/kg, mice, n = 4): ~2.17 h | Tmax ([5]; male, mouse, po, Tmax, oral 40 mg/kg, mice, n = 4): ~0.25 h | half-life ([5]; male, mouse, po, half-life, oral 40 mg/kg, mice): ~2.17 h | percent relative bioavailability (AUC0–t oral / AUC0–t IP) ([5]; oral vs IP, mice): 12.28% | AUC(0-inf) ([6]; brain): 21.1 ng·h/mL | AUC(0-t) ([6]; brain): 18.7 ng·h/mL | Cmax ([6]; brain): 120 ± 54.1 ng/mL | MRT inf ([6]; brain): 2.04 h | MRT last ([6]; brain): 1.05 h | Tmax ([6]; brain): 5 min | half-life ([6]; brain): 1.77 ± 0.98 h | Cmax ([6]; kidney): 1700 ± 897 ng/mL | MRT inf ([6]; kidney): 1.94 h | MRT last ([6]; kidney): 1.6 h | Tmax ([6]; kidney): 6.3 min | half-life ([6]; kidney): 1.7 ± 0.623 h | MRT inf ([6]; liver): 2.67 h | MRT last ([6]; liver): 2.6 h | Tmax ([6]; liver): 5 min | half-life ([6]; liver): 1.74 ± 0.43 h | time stable in stock solution [4]: at least 22 days | observed conc. after storage ([4]; nominal 375.00 ng/mL): 398.08 ± 1.45 ng/mL | accuracy after storage [4]: 106.15% | stability in plasma samples [8]: stable | accuracy after storage ([8]; HQC nominal 375.00 ng/mL): 94.81% | observed conc. after storage ([8]; HQC nominal 375.00 ng/mL): 355.53 ± 34.51 ng/mL | accuracy after storage ([8]; LQC nominal 15.00 ng/mL): 90.27% | observed conc. after storage ([8]; LQC nominal 15.00 ng/mL): 13.54 ± 1.03 ng/mL | Cmax after IP relative to oral administration ([9]; mice, IP vs oral): 47.90 times and 47.9 times | Cmax ([9]; male, mouse, ip): 9300 ± 4290 ng/mL | MRT inf ([9]; male, mouse, ip): 0.875 h | MRT last ([9]; male, mouse, ip): 0.708 h | half-life ([9]; male, mouse, ip, T1/2, IP 40 mg/kg, mice, n = 4): ~1.52 h | Tmax ([9]; male, mouse, ip, Tmax, IP 40 mg/kg, mice, n = 4): ~5 min | half-life ([9]; male, mouse, ip, half-life, IP 40 mg/kg, mice): ~1.52 h
Structure (SMILES): COc1cc(CCC(=O)CC(O)CCc2ccc(O)c(OC)c2)ccc1O (stereo not shown) [HHC, hexahydrocurcumin]
stability compared with curcumin [7]: superior stability to curcumin
